Test results from ChEMBL document CHEMBL3739335, “Phosphonooxymethyl Prodrug of Triptolide: Synthesis, Physicochemical Characterization, and Efficacy in Human Colon Adenocarcinoma and Ovarian Cancer Xenografts” (J Med Chem, 2015).
The source made the active and inactive calls. The calls are words filed in the database; no cut-off is given here.

How the values were obtained:
[1] = Shelf life of the compound in buffer assessed as time for 10% loss of compound at 25 degC at pH 7.4; format: physicochemical
Outline: (§1)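 Pseudo-first-order kobsd at each temperature was fitted to an Arrhenius plot, which was extrapolated to 25 and 4 °C. t1/2 and t90 (time for 10% loss) were calculated from the extrapolated kobsd.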

[2] = Stability of the compound in simulated intestinal fluid assessed as compound remaining at pH 7.5 after 1 hr by HPLC analysis; format: ADME; settings: read-out: Stability
Outline: (§2)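 Drug incubated in simulated gastric fluid or simulated intestinal fluid and sampled at 0, 1, 2, 4, 8 and 24 h. Percent remaining was measured by reversed-phase C18 HPLC with photodiode-array detection, using a 20-min gradient of 10–70% acetonitrile against 10 mM sodium phosphate buffer at pH 7.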

[3] = Second dissociation constant, pKa2 of the compound by 31P NMR analysis
Outline: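 pKa2 derived from the pH dependence of the observed 31P NMR chemical shift across solutions of varying pH, by sigmoidal fit (titration-type curve); at 25 °C.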

[4] = Stability of the compound in simulated intestinal fluid assessed as compound remaining at pH 7.5 after 2 hrs by HPLC analysis; format: ADME; settings: read-out: Stability; outline: as §2
Mus musculus [5] = assay: Toxicity in athymic nude mouse xenografted with human A2780 cells assessed as dehydration at 1.2 mg/kg, po administered for 30 days; format: organism-based; settings: in vivo, 720 h
Outline: (§3)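 Female athymic nude mice, 7–9 weeks old, received 2.5 × 10^6 A2780 cells subcutaneously in the flank in 50% Matrigel/RPMI 1640. Mice were randomized at a mean tumor volume of 188 mm3, 10 per group. Daily oral gavage in USP saline (0.2 mL) for 30 days, dosed on group-mean body weight. Clinical signs, survival and body weights were recorded.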

HT-29 = assay: Antitumor activity against human HT-29 cells xenografted in athymic nude mouse at 0.3 to 0.9 mg/kg, ip qd administered for 28 days; format: functional, organism-based
Outline: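 Female athymic nude mice, 7–9 weeks, implanted s.c. on right flank with 1.74 × 10^6 HT-29 cells (ATCC, mycoplasma/rodent-pathogen tested) in 50% Matrigel/50% McCoy's 5A; randomized at mean tumor 110 mm3, 10/group. IP dosing in USP saline, 0.2 mL, over a 28-day treatment period. Tumor volume by caliper (L × W2/2) at least twice weekly, tumor weight at necropsy, survival, body weight.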

[6] = Chemical stability of the compound in buffer assessed as pseudo-first-order rate constant at 25 degC at pH 7.4 by Arrhenius plot analysis; format: physicochemical; outline: as §1
[7] = Chemical stability of the compound in buffer assessed as compound remaining at pH 7.4 after 1 hr by HPLC analysis; format: physicochemical; settings: read-out: Stability
[8] = Chemical stability of the compound in buffer assessed as compound remaining at pH 7.4 after 8 hrs by HPLC analysis; format: physicochemical; settings: read-out: Stability
[9] = Chemical stability of the compound in buffer assessed as pseudo-first-order rate constant at 40 degC at pH 7.4 by Arrhenius plot analysis; format: physicochemical
[10] = Chemical stability of the compound in buffer assessed as compound remaining at pH 7.4 after 24 hrs by HPLC analysis; format: physicochemical; settings: read-out: Stability
[11] = Chemical stability of the compound in buffer assessed as compound remaining at pH 2 after 1 hr by HPLC analysis; format: physicochemical; settings: read-out: Stability
[12] = Stability of the compound in glycine buffer at pH 9.8 after 1 hr in absence of bovine intestinal mucosal alkaline phosphatase; format: physicochemical; settings: pH 9.8, 1 h
Outline: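 Conversion in glycine buffer pH 9.8 with alkaline phosphatase from bovine intestinal mucosa; loss of compound and formation of triptolide followed, first-order fit for half-life. Control run in same buffer without enzyme for 1 h.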

[13] = Stability of the compound in simulated gastric fluid assessed as compound remaining after 8 hrs by HPLC analysis
[14] = Chemical stability of the compound in buffer assessed as compound remaining at pH 6 after 1 hr by HPLC analysis; format: physicochemical; settings: read-out: Stability
[15] = Chemical stability of the compound in buffer assessed as compound remaining at pH 9 after 4 hrs by HPLC analysis; format: physicochemical; settings: read-out: Stability
[16] = Chemical stability of the compound in buffer assessed as compound remaining at pH 2 after 24 hrs by HPLC analysis; format: physicochemical; settings: read-out: Stability
[17] = Chemical stability of the compound in buffer assessed as compound remaining at pH 9 after 8 hrs by HPLC analysis; format: physicochemical; settings: read-out: Stability
Mus musculus [18] = assay: Toxicity in athymic nude mouse xenografted with human A2780 cells assessed as morbidity at 0.6 to 0.9 mg/kg, po administered for 30 days; format: organism-based; settings: in vivo, 720 h; outline: as §3
[19] = Chemical stability of the compound in buffer assessed as compound remaining at pH 2 after 4 hrs by HPLC analysis; format: physicochemical; settings: read-out: Stability
[20] = Half life of the compound in buffer at 4 degC at pH 7.4; format: physicochemical; outline: as §1
[21] = Half life of the compound in buffer at 25 degC at pH 7.4; format: ADME; outline: as §1
[22] = Chemical stability of the compound in buffer assessed as compound remaining at pH 7.4 after 2 hrs by HPLC analysis; format: physicochemical; settings: read-out: Stability

CC(C)[C@]12O[C@H]1[C@@H]1O[C@]13[C@]1(O[C@H]1C[C@H]1C4=C(CC[C@@]13C)C(=O)OC4)[C@@H]2OCOP(=O)([O-])[O-].[Na+].[Na+] [MINNELIDE]
Time [1]: 0.14 yr
remaining at 1 h [2]: 100%
pKa [3]: 6.61
remaining at 2 h [4]: 100%
Activity (Mus musculus [5]): Toxic
Activity (HT-29): Active
K [6]: 8.6 ×10⁻⁵ /hr
remaining at 1 h [7]: 100%
remaining at 8 h [8]: 100%
K [9]: 0.000494 h⁻¹
remaining at 24 h [10]: 100%
remaining at 1 h [11]: 98%
Stability [12]: Stable
remaining at 8 h [13]: 47%
remaining at 1 h [14]: 100%
remaining at 4 h [15]: 100%
remaining at 24 h [16]: 83%
remaining at 8 h [17]: 100%
Activity (Mus musculus [18]): Toxic
remaining at 4 h [19]: 95%
t1/2 [20]: 12.2 yr
t1/2 [21]: 0.92 yr
remaining at 2 h [22]: 100%
